Test results: ChEMBL document CHEMBL4052615, “Discovery of 4-amino-3-arylsulfoquinolines, a novel non-acetylenic chemotype of metabotropic glutamate 5 (mGlu5) receptor negative allosteric modulators” (Eur J Med Chem, 2017)

These molecules were tested against Metabotropic glutamate receptor 5 (Homo sapiens, UniProt P41594) (assay: Displacement of [3H]M-MPEP from mGluR5 (unknown origin) at 1 uM measured after 60 mins relative to control).
How it was run: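 Rat cerebrocortical membranes or membranes from A18 cells expressing human mGlu5a, incubated with [³H]M-MPEP and test compound at 1 µM in 50 mM Tris pH 7.6 with 2 mM MgCl₂ and 2 mM CaCl₂, 60 min at 25°C. Non-specific binding was taken with […]. Result is % displacement, run in duplicate or triplicate.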

Sequence of Metabotropic glutamate receptor 5 (P41594 21-1212 limits assumed): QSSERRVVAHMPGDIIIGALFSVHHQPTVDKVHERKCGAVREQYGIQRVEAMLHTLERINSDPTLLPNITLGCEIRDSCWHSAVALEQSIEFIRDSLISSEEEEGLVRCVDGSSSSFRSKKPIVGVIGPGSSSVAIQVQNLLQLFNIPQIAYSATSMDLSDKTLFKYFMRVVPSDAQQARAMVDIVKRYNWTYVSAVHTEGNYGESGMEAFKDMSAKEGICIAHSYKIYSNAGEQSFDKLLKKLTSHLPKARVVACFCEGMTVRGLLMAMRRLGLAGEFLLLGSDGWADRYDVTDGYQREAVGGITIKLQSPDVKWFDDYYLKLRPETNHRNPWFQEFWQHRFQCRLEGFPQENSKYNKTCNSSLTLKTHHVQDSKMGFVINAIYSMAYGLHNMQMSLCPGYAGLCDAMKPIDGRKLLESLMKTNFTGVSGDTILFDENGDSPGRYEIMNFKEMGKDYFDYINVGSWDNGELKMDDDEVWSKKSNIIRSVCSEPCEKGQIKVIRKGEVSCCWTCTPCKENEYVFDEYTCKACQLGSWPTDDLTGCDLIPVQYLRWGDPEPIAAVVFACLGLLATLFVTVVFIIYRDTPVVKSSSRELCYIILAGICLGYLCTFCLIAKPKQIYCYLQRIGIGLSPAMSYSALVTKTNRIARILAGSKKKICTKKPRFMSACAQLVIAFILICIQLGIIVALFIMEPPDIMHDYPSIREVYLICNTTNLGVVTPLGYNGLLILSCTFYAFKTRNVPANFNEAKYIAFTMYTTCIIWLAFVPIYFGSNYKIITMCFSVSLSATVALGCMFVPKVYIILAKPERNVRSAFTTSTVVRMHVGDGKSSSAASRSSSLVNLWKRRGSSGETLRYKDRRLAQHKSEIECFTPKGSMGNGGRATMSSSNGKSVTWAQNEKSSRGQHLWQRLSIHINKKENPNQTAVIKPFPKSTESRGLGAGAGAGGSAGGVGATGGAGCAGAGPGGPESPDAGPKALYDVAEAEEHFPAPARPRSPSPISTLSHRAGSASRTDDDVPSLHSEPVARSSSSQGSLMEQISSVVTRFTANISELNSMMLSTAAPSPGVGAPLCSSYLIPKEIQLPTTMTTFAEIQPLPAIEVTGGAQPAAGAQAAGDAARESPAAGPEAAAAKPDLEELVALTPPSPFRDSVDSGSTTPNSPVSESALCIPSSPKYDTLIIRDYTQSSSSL

Compared with `Cc1ccc2ncc(S(=O)(=O)c3cccc(C#N)c3)c(N3CCC(C)CC3)c2c1`, `CC1CCN(c2c(S(=O)(=O)c3cccc(C#N)c3)cnc3ccc(Cl)cc23)CC1` is higher in inhibition: 52% for the first, 90% for the second.

Going from `Cc1cc(C)cc(S(=O)(=O)c2cnc3ccc(C)cc3c2N2CCC(C)CC2)c1` to `Cc1ccc2ncc(S(=O)(=O)c3ccc(C)c(C)c3)c(N3CCC(C)CC3)c2c1`, the inhibition rises from 80% to 90%.

Compared with `Cc1ccc2ncc(S(=O)(=O)c3ccccc3)c(N3CCOCC3)c2c1`, `O=S(=O)(c1ccccc1)c1cnc2ccc(Cl)cc2c1N1CCOCC1` is lower in inhibition: 86% for the first, 18% for the second.

Going from `CC1CCN(c2c(S(=O)(=O)c3ccc(F)c(Cl)c3)cnc3ccc(F)cc23)CC1` to `CC1CCN(c2c(S(=O)(=O)c3ccc(F)c(Cl)c3)cnc3cc(F)ccc23)CC1`, the inhibition falls from 95% to 94%.

Compared with `COc1ccc2ncc(S(=O)(=O)c3ccc(C)c(Cl)c3)c(N3CCOCC3)c2c1`, `COc1ccc2ncc(S(=O)(=O)c3ccc(OC)c(Cl)c3)c(N3CCOCC3)c2c1` is lower in inhibition: 28% for the first, 9% for the second.

First: COc1ccc2ncc(S(=O)(=O)c3cc(Cl)cc(Cl)c3)c(N3CCOCC3)c2c1
Second: O=S(=O)(c1cc(Cl)cc(Cl)c1)c1cnc2ccc(F)cc2c1N1CCOCC1
The inhibition of the first is higher: 23% for the first, 17% for the second.

First: CC1CCN(c2c(S(=O)(=O)c3ccc(Cl)cc3)cnc3c(F)cccc23)CC1
Second: Cc1ccc(S(=O)(=O)c2cnc3c(F)cccc3c2N2CCC(C)CC2)cc1
The inhibition of the first is lower: 85% for the first, 93% for the second.

`Cc1ccc2ncc(S(=O)(=O)c3ccc(F)cc3)c(N3CCC(C)CC3)c2c1` and `COc1ccc(S(=O)(=O)c2cnc3cc(F)ccc3c2N2CCC(C)CC2)cc1` are the same in inhibition: 90% for the first, 90% for the second.

Going from `O=S(=O)(c1ccccc1)c1cnc2c(F)cccc2c1N1CCOCC1` to `O=S(=O)(c1cc(Cl)cc(Cl)c1)c1cnc2c(F)cccc2c1N1CCOCC1`, the inhibition rises from 4% to 77%.

Compared with `COc1ccc2ncc(S(=O)(=O)c3ccc(OC)c(Cl)c3)c(N3CCC(C)CC3)c2c1`, `COc1ccc(S(=O)(=O)c2cnc3ccc(Cl)cc3c2N2CCC(C)CC2)cc1OC` is higher in inhibition: 21% for the first, 61% for the second.

`CC1CCN(c2c(S(=O)(=O)c3cccc(C#N)c3)cnc3cc(Cl)ccc23)CC1` and `CC1CCN(c2c(S(=O)(=O)c3cccc(F)c3)cnc3cc(Cl)ccc23)CC1` cannot be ordered by inhibition: 94% for the first, 5.6 to 96% for the second.

Compared with `CC1CCN(c2c(S(=O)(=O)c3ccc(C#N)cc3)cnc3c(F)cccc23)CC1`, `COc1ccc(S(=O)(=O)c2cnc3c(F)cccc3c2N2CCC(C)CC2)cc1` is lower in inhibition: 86% for the first, 67% for the second.

Going from `CC1CCN(c2c(S(=O)(=O)c3ccc(F)c(F)c3)cnc3ccc(F)cc23)CC1` to `CC1CCN(c2c(S(=O)(=O)c3ccc(F)c(F)c3)cnc3cc(F)ccc23)CC1`, the inhibition rises from 82% to 94%.

Compared with `Cc1ccc(S(=O)(=O)c2cnc3cc(F)ccc3c2N2CCC(C)CC2)cc1F`, `CC1CCN(c2c(S(=O)(=O)c3ccc(F)c(F)c3)cnc3cc(Cl)ccc23)CC1` is higher in inhibition: 89% for the first, 90% for the second.

First: CC1CCN(c2c(S(=O)(=O)c3ccc(F)c(Cl)c3)cnc3c(F)cccc23)CC1
Second: CC1CCN(c2c(S(=O)(=O)c3ccc(F)c(F)c3)cnc3c(F)cccc23)CC1
The inhibition of the first is higher: 95% for the first, 93% for the second.

Compared with `O=S(=O)(c1ccc(F)c(F)c1)c1cnc2cc(Cl)ccc2c1N1CCOCC1`, `O=S(=O)(c1ccc(F)c(F)c1)c1cnc2ccc(Cl)cc2c1N1CCOCC1` is lower in inhibition: 49% for the first, 2% for the second.

Compared with `Cc1ccc(S(=O)(=O)c2cnc3ccc(F)cc3c2N2CCOCC2)cc1Cl`, `O=S(=O)(c1ccc(Cl)c(Cl)c1)c1cnc2ccc(F)cc2c1N1CCOCC1` is lower in inhibition: 69% for the first, 68% for the second.

Compared with `CC1CCN(c2c(S(=O)(=O)c3ccccc3)cnc3ccc(F)cc23)CC1`, `CC1CCN(c2c(S(=O)(=O)c3cccc(C#N)c3)cnc3ccc(F)cc23)CC1` is higher in inhibition: 40% for the first, 93% for the second.

Compared with `COc1ccc(S(=O)(=O)c2cnc3cc(Cl)ccc3c2N2CCC(C)CC2)cc1OC`, `Cc1ccc(S(=O)(=O)c2cnc3cc(Cl)ccc3c2N2CCC(C)CC2)cc1Cl` is lower in inhibition: 93% for the first, 89% for the second.

`Cc1ccc(S(=O)(=O)c2cnc3ccc(F)cc3c2N2CCC(C)CC2)cc1Cl` and `Cc1ccc2ncc(S(=O)(=O)c3ccc(C)c(Cl)c3)c(N3CCC(C)CC3)c2c1` are the same in inhibition: 91% for the first, 91% for the second.

Going from `N#Cc1ccc(S(=O)(=O)c2cnc3cc(Cl)ccc3c2N2CCOCC2)cc1` to `O=S(=O)(c1ccc(Cl)cc1)c1cnc2cc(F)ccc2c1N1CCOCC1`, the inhibition rises from 2% to 50%.

Compared with `O=S(=O)(c1cc(F)cc(F)c1)c1cnc2c(F)cccc2c1N1CCOCC1`, `O=S(=O)(c1cccc(F)c1)c1cnc2ccc(F)cc2c1N1CCOCC1` is lower in inhibition: 52% for the first, 0% for the second.

Compared with `O=S(=O)(c1cccc(Cl)c1)c1cnc2cc(Cl)ccc2c1N1CCOCC1`, `O=S(=O)(c1cccc(Cl)c1)c1cnc2ccc(Cl)cc2c1N1CCOCC1` is lower in inhibition: 81% for the first, 24% for the second.

Going from `CC1CCN(c2c(S(=O)(=O)c3ccc(C#N)cc3)cnc3cc(F)ccc23)CC1` to `COc1ccc(S(=O)(=O)c2cnc3cc(Cl)ccc3c2N2CCC(C)CC2)cc1`, the inhibition falls from 83% to 79%.

Going from `O=S(=O)(c1ccc(F)c(Cl)c1)c1cnc2ccc(Cl)cc2c1N1CCOCC1` to `Cc1ccc2ncc(S(=O)(=O)c3ccc(F)c(Cl)c3)c(N3CCOCC3)c2c1`, the inhibition rises from 39% to 73%.

Compared with `Cc1ccc2ncc(S(=O)(=O)c3cccc(C#N)c3)c(N3CCOCC3)c2c1`, `COc1ccc2ncc(S(=O)(=O)c3cccc(C#N)c3)c(N3CCOCC3)c2c1` is lower in inhibition: 58% for the first, 20% for the second.

Compared with `COc1ccc2ncc(S(=O)(=O)c3cccc(F)c3)c(N3CCC(C)CC3)c2c1`, `COc1cccc(S(=O)(=O)c2cnc3ccc(F)cc3c2N2CCC(C)CC2)c1` is higher in inhibition: 68% for the first, 90% for the second.

Going from `CC1CCN(c2c(S(=O)(=O)c3cccc(Cl)c3)cnc3cc(Cl)ccc23)CC1` to `COc1ccc2ncc(S(=O)(=O)c3cccc(Cl)c3)c(N3CCC(C)CC3)c2c1`, the inhibition falls from 92% to -3%.

First: COc1cccc(S(=O)(=O)c2cnc3ccc(OC)cc3c2N2CCC(C)CC2)c1
Second: COc1ccc(S(=O)(=O)c2cnc3ccc(OC)cc3c2N2CCC(C)CC2)cc1
The inhibition of the first is lower: 0% for the first, 41% for the second.

First: COCC1CCN(c2c(S(=O)(=O)c3cc(F)cc(F)c3)cnc3cc(F)ccc23)CC1
Second: O=S(=O)(c1cccc(F)c1)c1cnc2cc(Cl)ccc2c1N1CCC(CO)CC1
The inhibition of the first is higher: 83% for the first, 71% for the second.

Compared with `COc1ccc2ncc(S(=O)(=O)c3cc(Cl)cc(Cl)c3)c(N3CCC(C)CC3)c2c1`, `COc1ccc2ncc(S(=O)(=O)c3ccc(C)c(F)c3)c(N3CCC(C)CC3)c2c1` is lower in inhibition: 87% for the first, 73% for the second.

First: O=S(=O)(c1ccccc1)c1cnc2ccccc2c1N1CCN(c2ccccc2)CC1
Second: CCOC(=O)C1CCN(c2c(S(=O)(=O)c3ccccc3)cnc3ccccc23)CC1
The inhibition of the first is lower: 13.5% for the first, 33% for the second.

First: COc1cccc(S(=O)(=O)c2cnc3cc(Cl)ccc3c2N2CCOCC2)c1
Second: O=S(=O)(c1cccc(F)c1)c1cnc2cc(Cl)ccc2c1N1CCOCC1
The inhibition of the first is higher: 70% for the first, 32% for the second.

Going from `Cc1cc(C)cc(S(=O)(=O)c2cnc3ccc(C)cc3c2N2CCOCC2)c1` to `Cc1ccc(S(=O)(=O)c2cnc3ccc(C)cc3c2N2CCOCC2)cc1`, the inhibition rises from 47% to 66%.

First: NS(=O)(=O)N1CCN(c2c(S(=O)(=O)c3cccc(F)c3)cnc3cc(F)ccc23)CC1
Second: O=S(=O)(c1cccc(F)c1)c1cnc2cc(F)ccc2c1N1CCOCC1
The inhibition of the first is lower: 1.9% for the first, 4 to 4.1% for the second.

Compared with `Cc1ccc(S(=O)(=O)c2cnc3c(F)cccc3c2N2CCC(C)CC2)cc1F`, `COc1ccc(S(=O)(=O)c2cnc3ccc(F)cc3c2N2CCOCC2)cc1Cl` is lower in inhibition: 93% for the first, 26% for the second.
